# IDH1 mut inh: inhibitors of human IDH1 R132H | O75874 | IDH1 R132H reductase, diaphorase/resazurin fluorescence, 60 min | inhibition, % at 10 µM | actives 0.18% (n = 70,000); in the data active = inhibition above about 34%; inconclusive = no clear call, values can overlap the other calls; inactive = below about 11%
# Pf Dd2 growth: P. falciparum Dd2 growth inhibition | SYBR Green, 72 h; active compounds read low | activity change, % at 10 µM | actives 2.3% (n = 94,000); in the data active = activity change below about -80%; inconclusive = no clear call, values can overlap the other calls
# KDM4C inh: inhibitors of human demethylase GASC-1 KDM4C; Q9H3R0; GST-KDM4C 2-372, H3K9me3 peptide, LANCE TR-FRET; inhibition, % at 12.5 µM; actives 0.15% (n = 96,000); AID 720574;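 active = mean replicate inhibition above about 25%, with at least 55% of replicates also reaching it, limit read from the data, passing the limit was not always enough; inconclusive = only one of those two conditions met; inactive = neither condition met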
# Target sequence (Q9H3R0 2-372 limits assumed): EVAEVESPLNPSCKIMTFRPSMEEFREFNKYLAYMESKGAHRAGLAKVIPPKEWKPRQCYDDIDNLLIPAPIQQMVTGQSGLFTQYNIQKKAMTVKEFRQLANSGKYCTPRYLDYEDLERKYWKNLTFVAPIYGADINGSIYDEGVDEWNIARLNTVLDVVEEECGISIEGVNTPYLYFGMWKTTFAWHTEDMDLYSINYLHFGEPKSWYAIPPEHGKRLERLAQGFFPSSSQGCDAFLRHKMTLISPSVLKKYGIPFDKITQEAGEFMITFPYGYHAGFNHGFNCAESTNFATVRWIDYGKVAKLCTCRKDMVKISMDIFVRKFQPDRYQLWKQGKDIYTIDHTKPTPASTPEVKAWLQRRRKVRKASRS
#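 Material: GST-tagged GASC-1 (JMJD2C) catalytic fragment, aa 2-372 / Quantity: enzyme final amount 10 nM / Medium: HEPES buffer, pH 7.5, plus ascorbate / Doses: one test concentration per compound / Incubation: 30 min reaction, 60 min detection, RT / Measured by: LANCE TR-FRET / Read-out: inhibition from TR-FRET ratio decrease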
# T cruzi growth-1: T. cruzi proliferation inhibition; T. cruzi beta-gal in NIH3T3, GalScreen luminescence, 90 h; inhibition, % at 8.34 µM; actives 5.9% (n = 77,000); AID 624255;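 active = mean inhibition above about 93%, with at least 55% of replicates each passing it, limit read from the data, passing the limit was not always enough; inconclusive = only one of those two conditions holds; inactive = neither condition holds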
# T cruzi growth-2: inhibitors of T. cruzi proliferation; inhibition, % at 8.35 µM; actives 72% (n = 5,600); shares compounds with T cruzi growth-1; T. cruzi beta-gal in NIH3T3, GalScreen luminescence, 90 h; AID 651739;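 active = mean replicate inhibition above about 95% and at least 55% of replicates individually reaching it, limit read from the data; inconclusive = only one of the two criteria is met; inactive = neither criterion is met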
# T cruzi growth-3: inhibitors of T. cruzi proliferation; AID 651740; inhibition, % at 2.09 µM; shares compounds with T cruzi growth-1; actives 21% (n = 5,600); T. cruzi beta-gal in NIH3T3, GalScreen luminescence, 90 h;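 active = mean inhibition above about 95%, with at least 55% of replicates also reaching it, limit read from the data; inconclusive = meets just one of the two conditions; inactive = meets neither condition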
# NIH3T3 tox: NIH/3T3 (mouse) viability loss; actives 14% (n = 5,600); NIH/3T3 viability, CellTiter-Glo ATP luminescence, 90 h; AID 651742; shares compounds with T cruzi growth-1; cytotoxicity (signal decrease), % at 8.35 µM;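 active = mean signal decrease across replicates above about 35% based on untreated-well scatter, with enough replicates individually passing, limit read from the data; inconclusive = no rule stated though some were filed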
# NIH3T3 tox 2: cytotoxicity in mouse NIH/3T3 fibroblasts. inhibition, % at 24.9 µM. shares compounds with T cruzi growth-1. NIH/3T3 viability, CellTiter-Glo ATP luminescence, 90 h. actives 56% (n = 5,600);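 active = mean loss of cell viability signal at or above a set limit, and enough replicates individually reaching it; inconclusive = meets only the mean limit or only the replicate share; inactive = meets neither condition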
# Numbers stand for hits; . = inactive; ? = inconclusive; / = no result given; + = active, no number. This is a sample that favours compounds with a hit; in the whole collection about 5.9% have one here.
SMILES,IDH1 mut inh,Pf Dd2 growth,KDM4C inh,T cruzi growth-1,T cruzi growth-2,T cruzi growth-3,NIH3T3 tox,NIH3T3 tox 2
C[C@@H]1CCCCO[C@@H](CN(C)C(=O)Nc2cccc3ccccc23)[C@H](C)CN([C@@H](C)CO)C(=O)c2cc(NS(C)(=O)=O)ccc2O1,/,.,.,116.1,.,.,.,.
COCC#Cc1ccc([C@H]2[C@H](CO)N3CCCCN(S(=O)(=O)c4cccc(OC)c4)C[C@@H]23)cc1,/,.,.,108,97,.,.,?
C[C@@H]1CCCCO[C@H](CN(C)Cc2ccc3c(c2)OCO3)[C@H](C)CN([C@@H](C)CO)C(=O)c2cc(NC(=O)Nc3cccc4ccccc34)ccc2O1,.,.,.,116,.,103,.,103
COc1ccc(-c2nnc(SCC(=O)N3c4ccccc4Sc4ccccc43)n2C)cc1,.,/,/,/,/,/,/,/
COc1ccc2c3c(n(C)c2c1)[C@@H](CO)N(C(=O)Nc1ccc(F)cc1)CC31CN(S(=O)(=O)c2cccc(C)c2)C1,/,.,.,/,/,/,/,/
C[C@H]1CN([C@@H](C)CO)C(=O)c2cccc(NC(=O)c3ccc(-c4nccs4)cc3)c2O[C@H]1CN(C)Cc1ccc(C(=O)Nc2ccccc2N)cc1,/,-91,.,98,102,101,.,56
CC=Cc1ccc2n(c1=O)C[C@@H]1[C@@H](CO)[C@H](C(=O)NCCc3ccncc3)N(CCC(F)(F)F)[C@H]21 (mixture of isomers),/,.,.,108,.,.,.,.
CCOC(=O)Cn1c(=O)c2cnc3c(c(C)nn3C)c2n1C,.,/,/,/,/,/,/,/
COc1ccccc1OCC(=O)Nc1sc2c(c1C#N)CCCCC2,.,/,/,/,/,/,/,/
C[C@@H]1CN([C@@H](C)CO)C(=O)c2cccc(NC(=O)c3ccncc3)c2O[C@@H]1CN(C)Cc1ccc(Cl)c(Cl)c1,.,.,.,97,100,.,.,.
C[C@@H]1CN([C@@H](C)CO)S(=O)(=O)c2ccc(C#Cc3cccc(F)c3)cc2O[C@@H]1CN(C)S(=O)(=O)c1cn(C)cn1,.,.,.,.,/,/,/,/
CCCC#Cc1ccc([C@H]2[C@@H](C#N)N(C(=O)C3CCC3)[C@@H]2CO)cc1,/,.,.,99,102,100,.,.
CCn1c(SCC(=O)c2ccc(OC)cc2)nnc1-c1cccs1,.,/,/,/,/,/,/,/
CN1C(=O)c2cc(NS(=O)(=O)c3ccc(Cl)cc3)ccc2OC[C@@H]2O[C@H](CC(=O)N3CCc4ccccc4C3)CC[C@@H]21,/,.,.,107,108,.,.,.
CN1C(=O)c2cc(NC(=O)c3ccc(F)c(F)c3)ccc2OC[C@H]2O[C@H](CC(=O)N[C@@H]3CCN(Cc4ccccc4)C3)CC[C@@H]21,/,/,.,.,/,/,/,/
Cc1ccc(S(=O)(=O)Nc2ccc3c(c2)C(=O)N([C@@H](C)CO)C[C@H](C)[C@@H](CN(C)S(=O)(=O)c2ccc(Cl)cc2)OCCCC[C@@H](C)O3)cc1,.,?,.,.,/,/,/,/
Cc1cc(C)c(OCC(O)CN2CCN(CCO)CC2)c(C)c1 (stereo not given),.,/,/,/,/,/,/,/
CCC(Oc1cccc(NC(=O)c2cccc(OC)c2)c1)C(=O)c1ccccc1 (stereo not given),.,/,/,/,/,/,/,/
C[C@H](CO)N1C[C@H](C)[C@@H](CN(C)Cc2ccc(C(=O)Nc3ccccc3N)cc2)Oc2ccc(NC(=O)Nc3ccc(F)cc3)cc2CC1=O,.,.,.,.,/,/,/,/
C[C@H](CO)N1C[C@H](C)[C@H](CN(C)C(=O)Nc2ccc3c(c2)OCO3)OCCCC[C@H](C)Oc2ccc(NC(=O)Nc3ccc(C(F)(F)F)cc3)cc2C1=O,.,.,.,98,101,110,.,.
Cc1cc(C)cc(NC(=O)CN(c2ccccc2F)S(C)(=O)=O)c1,.,/,/,/,/,/,/,/
C[C@@H]1CCCCO[C@@H](CN(C)S(=O)(=O)c2ccc(Cl)cc2)[C@H](C)CN([C@H](C)CO)C(=O)c2cc(NS(=O)(=O)c3cccs3)ccc2O1,/,/,.,?,105,.,.,.
C/C=C/c1cnc2c(c1)C(=O)N([C@H](C)CO)C[C@H](C)[C@@H](CN(C)Cc1ccc3c(c1)OCO3)O2,.,.,.,/,/,/,/,/
COc1cccc(-c2ccc3c(c2)O[C@@H](CN(C)Cc2cccnc2)[C@H](C)CN([C@@H](C)CO)S3(=O)=O)c1,.,.,.,112.2,.,104.2,47.7,88.0
C[C@@H]1CCCCO[C@@H](CN(C)C(=O)Nc2ccc(C(F)(F)F)cc2)[C@@H](C)CN([C@H](C)CO)C(=O)c2cc(NC(=O)NC3CCCCC3)ccc2O1,.,.,.,/,/,/,/,/
SMILES,IDH1 mut inh,Pf Dd2 growth,KDM4C inh,T cruzi growth-1,T cruzi growth-2,T cruzi growth-3,NIH3T3 tox,NIH3T3 tox 2
C[C@@H]1CCCCO[C@@H](CN(C)C(=O)C2CCCCC2)[C@H](C)CN([C@H](C)CO)C(=O)c2cc(NS(=O)(=O)c3ccc(Cl)cc3)ccc2O1,.,.,.,?,110,.,.,100
C[C@@H]1CN([C@@H](C)CO)C(=O)c2cc(NS(=O)(=O)c3ccc(Cl)cc3)ccc2O[C@@H](C)CCCCO[C@@H]1CN(C)C(=O)Nc1cccc2ccccc12,.,.,.,98.8,105.4,?,.,.
CC(=O)N1CCCCN2[C@@H](CO)[C@@H](c3ccc(-c4cccc(C)c4)cc3)[C@@H]2C1,/,.,.,?,.,.,42,62
COc1cc(OC)c2ccc(=O)oc2c1CC(O)C(C)(C)OC (stereo not given),.,/,/,/,/,/,/,/
C[C@@H]1CN([C@H](C)CO)S(=O)(=O)c2ccc(-c3cccc(F)c3)cc2O[C@H]1CN(C)S(=O)(=O)c1ccccc1,.,.,.,?,.,.,65,41
O=C(NCC(F)(F)F)[C@@H]1[C@@H](CO)[C@@H]2Cn3c(cccc3=O)[C@H]1N2C(=O)C1CC1,/,.,.,?,.,.,.,.
Cc1[nH]c2ccc(CN3C(=O)c4ccccc4C3=O)cc2c1C,.,/,/,/,/,/,/,/
